An excerpt weighted towards active compounds, which were near 1% of everything screened.
procasp7 counter – procaspase-7 activators, primary screen, counter-screen for procaspase-3 activator project, biochemical, absorbance, HTS, human. activation, % at 8.5 µM. 0.093% of 330,000 active. recombinant procaspase-7, Ac-DEVD-pNA absorbance 405 nm; D23A/D198A/D206A triple mutant, cannot self-cleave; scale: DMSO 0, 5 µM enzyme 100. Caspase-7 (Homo sapiens), P55210. AID 463210, 2010;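 active = percent activation above the screen-wide mean plus 3 SD, cut at about 25% in these data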
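Test system: Procaspase-7 triple mutant (PC-7 D3A). Also added: Ac-DEVD-pNA substrate, 400 µM as added. Schedule: 1 h enzyme–compound preincubation and 2 h substrate reaction, both 25 °C. Signal: p-Nitroaniline absorbance at 405 nm, read at 0 and 120 min. Control set: low DMSO alone, high DMSO plus 5 µM PC-7.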
PME-1 primary – PME-1 inhibitors via competitive probe labeling, primary screen, biochemical, fluorescence polarization, FP-Rh probe, HTS; AID 2130, 2009; 0.53% of 320,000 active; inhibition, % at 5.9 µM; recombinant PME-1;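 active = inhibition above the campaign mean of all compounds plus 3 SD, cut at about 26% in these data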;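 also: competitive labeling of PME-1 active site by serine hydrolase directed probe; 0% = PME-1 with DMSO and 100% = wells lacking PME-1 enzyme; inhibitors block probe labeling so polarization falls and inhibition rises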
proCasp3 act – activators of human procaspase-3 D3A mutant, primary screen, biochemical, absorbance, PC-3 D3A mutant, single concentration; Caspase-3 (Homo sapiens), P42574; recombinant procaspase-3 D3A, Ac-DEVD-pNA absorbance 405 nm; 0.11% of 330,000 active; AID 463141, 2010; activation, % at 8.5 µM;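 active = activation above the mean of all tested compounds plus 3 SD, cut at about 21% in these data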;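 also: 0% = DMSO alone and 100% = DMSO wells spiked with extra 5 µM PC-3 D3A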
Target sequence (P42574 whole entry D9A/D28A/D175A): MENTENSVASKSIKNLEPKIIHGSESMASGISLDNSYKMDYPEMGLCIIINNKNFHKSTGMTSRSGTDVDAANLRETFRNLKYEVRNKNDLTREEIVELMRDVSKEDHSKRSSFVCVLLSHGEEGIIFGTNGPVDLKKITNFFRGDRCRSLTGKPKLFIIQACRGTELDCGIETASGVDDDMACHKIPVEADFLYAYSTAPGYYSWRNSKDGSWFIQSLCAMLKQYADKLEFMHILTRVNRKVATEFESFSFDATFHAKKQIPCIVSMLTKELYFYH
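Technique: 405 nm absorbance of p-nitroaniline, reads at 0 and 120 min; Test system: Procaspase-3 D3A mutant; Incubation: 1 h enzyme-compound preincubation, then 2 h substrate reaction, 25 °C; Repeats: singlicate, each compound tested once; Benchmarks: low control DMSO wells, high control DMSO plus 5 µM PC-3 D3A.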
LYPLA2 inh – LYPLA2 inhibitors, primary screen, counter-screen for PME1 inhibitor project, biochemical, fluorescence polarization, FP-Rh probe ABPP; recombinant LYPLA2; inhibition, % at 5.9 µM; 0.38% of 320,000 active; AID 2177, 2009;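 active = inhibition above the screen-wide mean plus 3 SD, limit set per campaign, cut at about 26% in these data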;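 also: 0% = LYPLA2 with DMSO and 100% = wells lacking LYPLA2 enzyme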
Target sequence (O95372 whole entry, looked up): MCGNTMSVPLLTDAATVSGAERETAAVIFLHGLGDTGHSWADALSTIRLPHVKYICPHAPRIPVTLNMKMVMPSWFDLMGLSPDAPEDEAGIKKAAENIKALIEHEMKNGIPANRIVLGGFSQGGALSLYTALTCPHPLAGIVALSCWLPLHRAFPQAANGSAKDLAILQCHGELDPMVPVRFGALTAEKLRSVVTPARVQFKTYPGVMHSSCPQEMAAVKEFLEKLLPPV
LYPLA1 inh – LYPLA1 inhibitors, primary screen, counter-screen for PME1 inhibitor project, biochemical, fluorescence polarization, FP-Rh probe ABPP; Acyl-protein thioesterase 1 (Homo sapiens), O75608; recombinant LYPLA1; inhibition, % at 5.9 µM; 0.16% of 320,000 active;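 active = inhibition above the mean of all tested compounds plus 3 SD, set per campaign, cut at about 14% in these data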;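 also: inhibitors block serine hydrolase probe labeling of LYPLA1 so polarization falls; 0% = enzyme with DMSO and 100% = wells lacking LYPLA1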
Target sequence (O75608 whole entry, looked up): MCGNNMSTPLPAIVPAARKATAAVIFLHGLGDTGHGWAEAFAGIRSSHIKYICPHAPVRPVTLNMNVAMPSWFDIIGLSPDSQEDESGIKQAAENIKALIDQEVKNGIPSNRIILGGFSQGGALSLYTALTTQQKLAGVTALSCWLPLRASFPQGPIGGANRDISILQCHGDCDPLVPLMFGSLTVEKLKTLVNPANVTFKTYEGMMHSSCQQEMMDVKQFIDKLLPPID
Fam108B inh – mouse Fam108B serine hydrolase inhibitors, primary screen, counter-screen for RBBP9 inhibitor project, biochemical, fluorescence polarization. recombinant Fam108B, FP-Rh probe fluorescence polarization. AID 1947, 2009. inhibition, % at 9.51 µM. 0.33% of 300,000 active;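 active = inhibition above the screen mean inhibition plus 3 SD, computed separately per campaign, cut at about 18% in these data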;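 also: inhibitors lower polarization as less probe binds the enzyme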
LYPLA1 conf – LYPLA1 inhibitors, retest, confirmation, counter-screen for PME1 inhibitor project, biochemical, fluorescence polarization, FP-Rh probe ABPP; shares compounds with LYPLA1 inh; recombinant LYPLA1; inhibition, % at 5.9 µM; 69% of 480 active; AID 2233, 2010;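 active = mean inhibition across replicates above the hit cutoff set in the primary screen, cut at about 15% in these data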;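 also: loss of FP-Rh probe labeling of LYPLA1 seen as lower polarization; 0% = LYPLA1 with DMSO and 100% = wells lacking LYPLA1 enzyme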
LYPLA2 conf – LYPLA2 inhibitors, retest, confirmation, counter-screen for PME1 inhibitor project, biochemical, fluorescence polarization, FP-Rh probe ABPP; shares compounds with LYPLA2 inh; recombinant LYPLA2; inhibition, % at 5.9 µM; 72% of 1,100 active; AID 2232, 2010;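 active = mean inhibition across replicates above the hit cutoff set in the primary screen, cut at about 26% in these data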;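 also: blocked labeling of the enzyme by serine hydrolase FP-Rh probe lowers polarization; 0% = enzyme with DMSO and 100% = wells lacking LYPLA2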
proCasp7 act trip – procaspase-7 activators, counter-screen for procaspase-3 activator project, biochemical, absorbance, triplicate, human; shares compounds with proCasp3 act; recombinant procaspase-7, Ac-DEVD-pNA absorbance; asp23/198/206-to-Ala mutant, cannot self-cleave; activation, % at 8.5 µM; 210 tested, under 10 active; AID 488941, 2010;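 active = mean activation above a set limit taken from an earlier procaspase-7 screen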;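 also: 0% = DMSO wells and 100% = DMSO plus 5 µM procaspase-7 enzyme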
procasp3 conf – activators of human procaspase-3 D3A mutant, confirmation, biochemical, absorbance, PC-3 D3A mutant, triplicate; shares compounds with proCasp3 act; recombinant PC-3 D3A, Ac-DEVD-pNA absorbance 405 nm; 100% is higher-enzyme control; activation, % at 8.5 µM; 10% of 210 active; AID 488954, 2010;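 active = mean activation above a set limit carried over from the earlier primary screen, cut at about 22% in these data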
Starred values were filed as active, the others as inactive; / = not tested or not shown.

SMILES | procasp7 counter | PME-1 primary | proCasp3 act | LYPLA2 inh | LYPLA1 inh | Fam108B inh | LYPLA1 conf | LYPLA2 conf | others
Cc1ccc(OCC(=O)N2CCN(C(=O)CCC3CCCC3)CC2)cc1 | 4.9 | -5.2 | 8.5 | 26.6* | 61.3* | -5.3 | 66.2* | 18.6
O=C(NNc1ccccc1[N+](=O)[O-])Nc1ccccc1 | -14.7 | 2.7 | -12.3 | 27.5* | 1.8 | 1.1 | / | 17.3
CNc1nc(N)c([N+](=O)[O-])c(Nc2ccccc2OC)n1 | -13.9 | -0.6 | -5.7 | -8.4 | 0.4 | -7.9 | / | /
O=[N+]([O-])c1ccccc1OCC(O)CN1CCN(CC(O)COc2ccccc2[N+](=O)[O-])CC1 (stereo not given) | 1.5 | 3.5 | -4.6 | 44.4* | -0.1 | -0.7 | / | 49.3*
O=C(O/N=C/c1ccc2c(c1)OCO2)c1ccccc1Cl | 10.8 | 2.9 | 3.5 | 26.2* | 3.3 | 5.5 | / | 14.3
COc1cccc(/C=N/NC(=O)c2ccc3nc[nH]c3c2)c1O | -12.2 | 1.4 | 7.9 | 2.8 | -0.1 | -4.4 | / | /
CCCCCCN1C=CC(=C/C=C(\C#N)C(=O)OCC)C=C1 | -20.2 | -8.3 | 24.4* | 41.2* | 25.4* | 2.3 | 26.7* | 35.5* | proCasp7 act trip=-20.6;procasp3 conf=-8.9
CCOc1ccc(CCNC(=O)c2ccc3ccccc3n2)cc1OCC | -1.2 | 0.1 | 7.5 | -4.0 | -2.9 | 2.3 | / | /
O=C(CN1C(=O)S/C(=C\c2ccc(O)cc2)C1=O)c1ccccc1 | -4.0 | 16.8 | -18.8 | 34.9* | -7.1 | -0.8 | / | 32.9*
CCCOc1ccc(N2C(=O)CC(N3CCN(c4ccc([N+](=O)[O-])cc4)CC3)C2=O)cc1 (stereo not given) | -10.9 | 5.8 | -18.8 | 35.0* | 1.8 | -4.6 | / | 36.4*
O=C(C1CCC(Cn2c(=O)[nH]c3ccccc3c2=O)CC1)N1CCN(c2ccccc2)CC1 (stereo not given) | -8.8 | 5.4 | 4.2 | 19.9 | 5.8 | 1.4 | / | /
O=C(NC1CCS(=O)(=O)C1)c1ccc2c(c1)OCO2 (stereo not given) | 9.4 | 0.1 | 7.9 | -0.4 | 0.2 | 1.6 | / | /
NNC(=O)c1oc2nc(-c3ccccc3)cc(-c3ccccc3)c2c1N | -15.4 | 5.5 | -23.7 | 32.2* | -0.9 | 7.1 | / | 8.5
O=C(CN1C(=O)c2cccc3cccc1c23)Nc1ccc2c(c1)OCO2 | -8.0 | -2.9 | -1.2 | -0.1 | -3.0 | -1.5 | / | /
COc1ccc(N2CCN(C(=O)C3CCC(Cn4c(=S)[nH]c5ccccc5c4=O)CC3)CC2)cc1 (stereo not given) | 1.1 | -4.3 | -2.3 | 83.1* | 39.8* | -1.3 | 43.1* | 84.1*
O=C(C1CCC(Cn2c(=S)[nH]c3ccccc3c2=O)CC1)N1CCN(c2ccccc2)CC1 (stereo not given) | -4.0 | -10.8 | 4.0 | 53.0* | 35.5* | -5.5 | 45.2* | 52.3*
Cc1ccc(S(=O)(=O)NCc2ccccc2)cc1C(=O)NCc1ccccn1 | 9.1 | -0.1 | 8.9 | 1.0 | -3.6 | 2.2 | / | /
Cc1ccc(OCc2cc(C(=O)N(C)Cc3cnn(-c4ccccc4C)c3)no2)cn1 | 6.3 | -15.6 | 23.1* | 14.1 | 27.1* | 4.2 | 29.2* | / | proCasp7 act trip=1.3;procasp3 conf=6.7
Cc1cc(NS(=O)(=O)c2ccc(Nc3nc(-c4sc(NC(=O)c5ccccc5)nc4C)cs3)cc2)no1 | -17.7 | 80.9* | -3.4 | 58.9* | 41.1* | -8.6 | 36.8* | 37.4*
O=C(Cc1ccc([N+](=O)[O-])cc1)Nc1ccc(O)cc1C(=O)O | 8.3 | 9.6 | 12.4 | 0.1 | 0.0 | -1.6 | / | /
Cc1ccccc1OCC(O)CN1CCN(CCN2C(=O)c3cccc4cccc(c34)C2=O)CC1 (stereo not given) | -2.1 | 1.0 | 1.9 | 39.2* | -3.3 | -4.7 | / | 47.8*
Nc1n[nH]c(C2CC2)c1N=Nc1ccc(Cl)cc1 | -5.9 | 0.2 | 0.8 | -2.6 | 1.6 | 3.2 | / | /
CCOc1ccc(N/C=C/C(=O)c2ccc(OC)c(OC)c2)cc1 | 4.4 | 4.9 | -1.4 | 1.7 | -0.2 | -2.7 | / | /
O=C(CN1C(=O)NC2(CCCCCC2)C1=O)c1ccc(Cl)s1 | 4.3 | -2.9 | -3.0 | 0.4 | 1.5 | -1.9 | / | /
CCNC(=S)N1CCN(c2ccc([N+](=O)[O-])cc2)CC1 | -4.0 | 5.3 | -12.5 | 10.4 | 2.1 | -0.6 | / | /
O=C(CCCCCCN1C(=O)c2ccccc2C1=O)N1CCC(c2ccccc2)C1 (stereo not given) | -3.0 | 6.7 | 1.2 | 75.8* | 67.8* | 4.0 | 68.2* | 69.8*
Cc1ccc(NC(=O)CN(C)C(=O)CCC(=O)c2cccs2)cc1 | -2.4 | -10.8 | -12.2 | 3.8 | 1.0 | 0.4 | / | /
